In ChEMBL document CHEMBL3085690, “Naturally occurring antimicrobial peptide OH-CATH30 selectively regulates the innate immune response to protect against sepsis” (J Med Chem, 2013):
Calls of active or inactive are those of the source. The calls are words filed in the database; no cut-off is given here. Peptide text beside a SMILES is read from it.

Key:
[1] = system: BMDM; test: Increase of CXCL2 production in mouse BMDM after 6 hrs by ELISA in presence of CD14 Ab; type: functional
[2] = system: Mus musculus; test: Stimulation of innate immune response in Kunming mouse infected with Pseudomonas aeruginosa ATCC 27853 assessed as effect on TNFalpha production in peritoneal lavage at 10 mg/kg, ip after 5 hrs by ELISA; type: functional, organism-based; parameters: dose 10 mg/kg
[3] = system: Mus musculus; test: Stimulation of innate immune response in Kunming mouse assessed as increase of IL-10 level in peritoneal lavage at 10 mg/kg, ip after 5 hrs; type: functional, organism-based; parameters: dose 10 mg/kg
How it was run: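 Female Kunming mice (18−22 g) received a single ip injection of peptide at 10 mg/kg in sterile saline. Peritoneal lavage was collected in 2 mL of cold sterile saline 5 h later, and cytokines and chemokines were measured by ELISA. Data are mean ± SD from four mice, compared by unpaired t test.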

[4] = Cytotoxicity against mouse BMDM at 5 to 20 ug/ml by MTT assay
[5] = system: Mus musculus; test: Stimulation of innate immune response in Kunming mouse assessed as protection against drug-resistant Pseudomonas aeruginosa-induced mortality by measuring survival rate at 10 mg/kg, ip administered 5 hrs before bacterial infection measured up to 7 days; type: functional; conditions: route intraperitoneal
How it was run: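 Female Kunming mice (18−22 g) were dosed ip in sterile saline at 10 mg/kg, 5 h before ip challenge with clinical drug-resistant isolates: E. coli (n = 12), P. aeruginosa (n = 10) or S. aureus (n = 15). Survival was recorded for up to 7 days, with checks every 6 h and euthanasia by CO2 at the humane end point.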

[6] = target: Mitogen-activated protein kinase 1 and 3 (ERK2 and ERK1) (Mus musculus) (UniProt P63085+Q63844); test: Activation of ERK1/2 in mouse BMDM assessed as phosphorylation at 10 ug/ml after 15 to 30 mins by Western blotting; type: protein assay
Sequence of Mitogen-activated protein kinase 1 and 3 (ERK2 and ERK1) (Mus musculus) (P63085 whole entry, looked up): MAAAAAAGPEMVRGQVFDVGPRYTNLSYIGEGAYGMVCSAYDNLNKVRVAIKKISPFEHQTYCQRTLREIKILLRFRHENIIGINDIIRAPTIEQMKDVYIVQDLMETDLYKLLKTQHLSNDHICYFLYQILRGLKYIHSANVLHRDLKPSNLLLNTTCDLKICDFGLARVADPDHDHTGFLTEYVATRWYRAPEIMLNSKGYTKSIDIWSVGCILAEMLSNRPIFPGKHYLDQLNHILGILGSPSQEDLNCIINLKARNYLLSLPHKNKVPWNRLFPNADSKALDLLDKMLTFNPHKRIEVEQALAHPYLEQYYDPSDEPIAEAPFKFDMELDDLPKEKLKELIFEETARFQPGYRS
Sequence of Mitogen-activated protein kinase 1 and 3 (ERK2 and ERK1) (Mus musculus) (Q63844 whole entry, looked up): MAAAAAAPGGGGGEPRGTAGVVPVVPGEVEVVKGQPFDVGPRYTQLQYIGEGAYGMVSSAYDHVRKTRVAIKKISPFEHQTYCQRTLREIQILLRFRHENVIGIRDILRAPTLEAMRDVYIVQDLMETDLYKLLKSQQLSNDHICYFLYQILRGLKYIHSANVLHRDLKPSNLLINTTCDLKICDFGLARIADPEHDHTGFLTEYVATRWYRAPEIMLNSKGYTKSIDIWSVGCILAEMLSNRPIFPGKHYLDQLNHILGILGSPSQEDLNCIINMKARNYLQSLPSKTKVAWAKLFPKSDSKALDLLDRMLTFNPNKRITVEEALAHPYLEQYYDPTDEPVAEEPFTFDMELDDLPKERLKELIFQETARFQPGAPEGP
How it was run: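 BMDMs (bone marrow cells grown in RPMI 1640 with 10% FCS and 20% L929-conditioned medium) stimulated, then lysates run on 10% SDS-PAGE and transferred to PVDF. Membranes blocked with 5% BSA and probed with phospho-ERK1/2 and total ERK1/2 antibodies, or with anti-IκBα. HRP anti-rabbit secondary, chemiluminescent detection.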

[7] = target: Transcription factor p65 (Mus musculus) (UniProt Q04207); test: Activation of NFkappaB p65 in mouse BMDM assessed as phosphorylation at 10 ug/ml after 15 to 30 mins by Western blotting
Sequence of Transcription factor p65 (Mus musculus) (Q04207 whole entry): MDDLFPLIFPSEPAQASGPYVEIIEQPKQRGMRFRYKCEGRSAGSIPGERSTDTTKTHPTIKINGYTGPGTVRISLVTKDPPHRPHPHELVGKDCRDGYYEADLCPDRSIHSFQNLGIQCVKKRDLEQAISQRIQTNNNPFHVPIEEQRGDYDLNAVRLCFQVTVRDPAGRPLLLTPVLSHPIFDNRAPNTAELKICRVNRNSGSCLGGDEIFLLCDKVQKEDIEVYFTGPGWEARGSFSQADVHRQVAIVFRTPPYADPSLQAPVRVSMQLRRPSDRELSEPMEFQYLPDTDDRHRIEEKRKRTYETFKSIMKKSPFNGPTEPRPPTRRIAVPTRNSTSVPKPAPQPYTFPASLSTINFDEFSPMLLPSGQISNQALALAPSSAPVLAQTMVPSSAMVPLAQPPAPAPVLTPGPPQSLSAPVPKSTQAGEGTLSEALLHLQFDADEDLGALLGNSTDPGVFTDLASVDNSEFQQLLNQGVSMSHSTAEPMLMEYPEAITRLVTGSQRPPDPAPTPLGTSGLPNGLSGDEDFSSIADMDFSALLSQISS
How it was run: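 BMDMs came from mouse bone marrow cultured in RPMI 1640 with 10% FCS and 20% L929-conditioned medium. After treatment, lysates were run on 10% SDS−PAGE, transferred to PVDF, blocked with 5% BSA, and probed for phospho-p65. Detection used an HRP anti-rabbit IgG secondary and chemiluminescence.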

[8] = system: THP-1; test: Increase of cytokine production in PMA-differentiated human THP1 cells by ELISA; type: functional, cell-based
[9] = system: Mus musculus; test: Stimulation of innate immune response in Kunming mouse assessed as protection against CLP-induced mortality by measuring survival rate at 10 mg/kg, ip administered 2 hrs before bacterial infection measured up to 7 days; type: functional; conditions: route intraperitoneal
[10] = system: BMDM; test: Increase of CXCL2 protein level in mouse BMDM at 20 ug/ml after 18 hrs by ELISA; type: functional
How it was run: (§1)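 Bone marrow-derived macrophages (RPMI 1640, 10% FCS, 20% L929-conditioned medium) stimulated with peptide for 18 h. Cytokines and chemokines in culture supernatant quantified by sandwich ELISA. Mean ± SD from three independent experiments, unpaired t test.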

[11] = Increase of CXCL2 production in mouse BMDM after 6 hrs by ELISA in presence of NFkappaB inhibitor Bay11-7082; type: functional
[12] = Increase of CXCL1 protein level in mouse BMDM at 10 ug/ml after 18 hrs by ELISA; type: functional; how it was run: as §1
[13] = system: Mus musculus; test: Stimulation of innate immune response in Kunming mouse assessed as protection against Staphylococcus aureus ATCC 25923-induced mortality by measuring survival rate at 10 mg/kg, ip administered 5 hrs before bacterial infection measured up to 7 days; type: functional; conditions: route intraperitoneal
How it was run: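 Female Kunming mice (18−22 g) received a single ip dose in sterile saline 5 h before ip challenge with P. aeruginosa 27853 (8 × 10^7 CFU/mouse; n = 8) or S. aureus 25923 (2 × 10^8 CFU/mouse; n = 10). Mice were checked every 6 h for up to 7 days, with a humane end point. Curves were compared by log-rank test.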

[14] = system: Mus musculus; test: Stimulation of innate immune response in neutropenic Kunming mouse infected with Pseudomonas aeruginosa ATCC 27853 assessed as reduction of bacterial burden in peritoneal lavage at 10 mg/kg, ip relative to control; type: functional; parameters: scale not given: the % may be the effect or the level left; conditions: route intraperitoneal
How it was run: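 Mice were made neutropenic with cyclophosphamide ip, 150 mg/kg on day 0 and 100 mg/kg on day 3. Peptide was given ip at 10 mg/kg 5 h before ip bacterial infection on day 5 (n = 10). Viable bacteria in the peritoneal cavity were counted 8 h after inoculation, and groups were compared by unpaired t test.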

[15] = system: Mus musculus; test: Stimulation of innate immune response in Kunming mouse assessed as protection against bacteria-induced mortality by measuring survival rate at 10 mg/kg, ip measured up to 7 days; type: functional, organism-based; parameters: dose 10 mg/kg
[16] = system: RAW264.7; test: Inhibition of LTA-induced TNFalpha production in mouse RAW264.7 cells 2 to 50 ug/ml after 6 hrs by ELISA; type: functional, cell-based
[17] = Induction of IL-1Ra mRNA up-regulation in mouse BMDM at 20 ug/ml after 3 hrs by qRT-PCR analysis relative to control; type: functional
How it was run: (§2)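 Murine BMDMs stimulated with peptide, then target mRNA quantified by qRT-PCR. Expression normalized to GAPDH, with untreated cells set to 1.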

[18] = Induction of IL-6 mRNA up-regulation in mouse BMDM at 20 ug/ml after 3 hrs by qRT-PCR analysis relative to control; type: functional; how it was run: as §2
[19] = system: BMDM; test: Increase of IL-6 protein level in mouse BMDM at 20 ug/ml after 18 hrs by ELISA; type: functional; how it was run: as §1
[20] = system: Mus musculus; test: Stimulation of innate immune response in neutropenic Kunming mouse infected with Pseudomonas aeruginosa ATCC 27853 assessed as increase of resident monocytes/macrophagess in peritoneal lavage at 10 mg/kg, ip; type: functional, organism-based; parameters: dose 10 mg/kg
How it was run: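 Mice were made neutropenic with ip cyclophosphamide, 150 mg/kg on day 0 and 100 mg/kg on day 3. They were then injected ip with peptide at 10 mg/kg. Peritoneal cells were collected up to 24 h afterwards and typed by flow cytometry after GR1/F4/80 staining.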

[21] = system: Mus musculus; test: Stimulation of innate immune response in Kunming mouse assessed as increase of leukocytes in peritoneal lavage at 10 mg/kg, ip after 5 hrs; type: functional, organism-based; parameters: dose 10 mg/kg
How it was run: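 Female Kunming mice were given peptide ip at 10 mg/kg. At 5 h, peritoneal cells were recovered by lavage with 2 mL PBS and counted. Cells were stained with anti-F4/80-PE and GR1-FITC for 30 min at room temperature and typed by flow cytometry: neutrophils GR1+/F4/80−, resident monocytes/macrophages GR1−/F4/80+, inflammatory monocytes GR1+/F4/80+. Data are mean ± SD from three mice, unpaired t test.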

[22] = system: Mus musculus; test: Stimulation of innate immune response in bacteria infected Kunming mouse assessed as eradicate invading bacteria at 10 mg/kg, ip after 8 hrs; type: functional, organism-based; parameters: dose 10 mg/kg

CC[C@H](C)[C@H](NC(=O)[C@@H](NC(=O)[C@H](CCCNC(=N)N)NC(=O)[C@@H]1CCCN1C(=O)[C@H](CCCCN)NC(=O)[C@H](CCCCN)NC(=O)[C@H](Cc1ccccc1)NC(=O)[C@H](Cc1ccccc1)NC(=O)[C@H](CCCCN)NC(=O)[C@H](CCCCN)NC(=O)[C@H](C)NC(=O)[C@H](CCCNC(=N)N)NC(=O)[C@H](CCCCN)NC(=O)[C@H](CCCCN)NC(=O)[C@@H](NC(=O)[C@H](CO)NC(=O)[C@H](CC(N)=O)NC(=O)[C@H](CCCCN)NC(=O)[C@H](CC(C)C)NC(=O)[C@H](CCCCN)NC(=O)[C@H](CCCCN)NC(=O)[C@H](Cc1ccccc1)NC(=O)[C@H](Cc1ccccc1)NC(=O)[C@@H](N)CCCCN)C(C)C)C(C)C)C(=O)NCC(=O)N[C@H](C(=O)N[C@@H](CO)C(=O)N[C@H](C(=O)N1CCC[C@H]1C(=O)N[C@@H](Cc1ccccc1)C(=O)O)[C@@H](C)CC)C(C)C (H-KFFKKLKNSVKKRAKKFFKKPRVIGVSIPF-OH)
Activity [1]: Active
Activity [2]: inactive
Activity [3]: Active
Activity [4]: Non-toxic
survival at 10 mg/kg [5]: 95%
Activity [6]: Active
Activity [7]: inactive
Activity [8]: Active
survival at 10 mg/kg [9]: 40%
Activity [10]: Active
Activity [11]: 1000 pg/mL
Activity [12]: 269 pg/mL
survival at 10 mg/kg [13]: > 60%
Activity [14]: 40%
Activity [15]: inactive
inhibition [16]: inactive
fold change (FC) [17]: 25
fold change (FC) [18]: 4.5
Activity [19]: inactive
Activity [20]: Active
Activity [21]: Active
Activity [22]: inactive
